Activity calls are given as the source filed them. The rule behind the calls is not given here.
Legend:
[1] = target: T1, Protein cereblon/Fibroblast growth factor receptor 2 (Homo sapiens, UniProt P21802+Q96SW2); assay: PROTAC activity at CRBN/FGFR2 in human KATO III stomach cancer cell line assessed as FGFR2 degradation by measuring FGFR2 expression level at 100 to 500 nM measured for 6 hrs by Western blotting analysis; type: cell-based; conditions: dose 100-500 nM
Procedure, shortened: (§1)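 KATO III cells treated 6 h across 0.5–10,000 nM (DMSO stock, final DMSO below 0.5%); FGFR2 immunoblotted, quantified as FGFR2/β-actin ratio normalized to DMSO-treated cells, three independent biological experiments; DC50 and Dmax derived from the curve.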
Target sequence in this assay (P21802 22-821 limits assumed): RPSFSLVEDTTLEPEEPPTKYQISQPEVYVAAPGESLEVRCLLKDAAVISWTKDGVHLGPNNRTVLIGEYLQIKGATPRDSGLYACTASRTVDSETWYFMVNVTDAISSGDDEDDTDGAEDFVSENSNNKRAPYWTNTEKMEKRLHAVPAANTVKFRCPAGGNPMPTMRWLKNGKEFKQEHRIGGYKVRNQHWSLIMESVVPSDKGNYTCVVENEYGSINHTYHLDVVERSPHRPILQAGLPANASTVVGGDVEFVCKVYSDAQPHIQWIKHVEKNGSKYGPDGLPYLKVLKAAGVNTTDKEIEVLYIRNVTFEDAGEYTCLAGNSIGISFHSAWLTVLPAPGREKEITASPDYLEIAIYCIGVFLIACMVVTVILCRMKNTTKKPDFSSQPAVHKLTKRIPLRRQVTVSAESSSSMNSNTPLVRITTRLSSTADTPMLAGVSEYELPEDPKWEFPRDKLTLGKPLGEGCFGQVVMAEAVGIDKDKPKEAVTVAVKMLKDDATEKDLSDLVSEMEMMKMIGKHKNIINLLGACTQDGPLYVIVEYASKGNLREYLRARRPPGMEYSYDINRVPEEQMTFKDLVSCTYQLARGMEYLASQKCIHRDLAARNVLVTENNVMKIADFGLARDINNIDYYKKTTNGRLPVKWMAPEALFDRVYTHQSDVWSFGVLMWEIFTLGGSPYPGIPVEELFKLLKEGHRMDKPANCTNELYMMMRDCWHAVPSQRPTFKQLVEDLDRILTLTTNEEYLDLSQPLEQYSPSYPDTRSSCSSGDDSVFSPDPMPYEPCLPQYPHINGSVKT
Target sequence in this assay (Q96SW2 whole entry partner): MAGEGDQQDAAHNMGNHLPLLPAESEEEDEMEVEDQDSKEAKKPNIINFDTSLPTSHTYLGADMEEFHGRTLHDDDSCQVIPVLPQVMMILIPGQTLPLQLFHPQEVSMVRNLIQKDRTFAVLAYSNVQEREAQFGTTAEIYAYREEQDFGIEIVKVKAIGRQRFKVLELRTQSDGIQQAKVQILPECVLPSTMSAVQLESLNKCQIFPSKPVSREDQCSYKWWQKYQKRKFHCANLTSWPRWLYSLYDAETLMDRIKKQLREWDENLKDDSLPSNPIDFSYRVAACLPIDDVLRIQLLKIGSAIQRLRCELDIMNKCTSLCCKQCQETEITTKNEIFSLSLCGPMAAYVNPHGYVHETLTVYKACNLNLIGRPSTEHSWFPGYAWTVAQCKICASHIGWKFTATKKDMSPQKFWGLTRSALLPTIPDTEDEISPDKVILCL

[2] = tested on: KATO III stomach cancer cell line; assay: Antiproliferative activity against human KATO III stomach cancer cell line assessed as reduction in cell viability measured for 72 hrs by celltiter-glo reagent based assay; type: functional
Procedure, shortened: (§2)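 Cancer lines KATO III, SNU16, NCI-H716, NCI-H1975, MV-4-11 and HEK293T treated 72 h; antiproliferative IC50 given as mean ± s.d. from three independent biological experiments.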

[3] = tested on: SNU-16; assay: Antiproliferative activity against human SNU-16 cells assessed as reduction in cell viability measured for 72 hrs by celltiter-glo reagent based assay; type: functional; conditions: SNU-16, 72 h; procedure, shortened: as §2
[4] = tested on: NCI-H716; assay: Antiproliferative activity against human NCI-H716 cells assessed as reduction in cell viability measured for 72 hrs by celltiter-glo reagent based assay; type: functional; conditions: NCI-H716, 72 h; procedure, shortened: as §2
[5] = tested on: SNU-16; assay: Antitumor activity against human SNU-16 cells xenografted in BALB/c nude mouse assessed as tumor growth inhibition at 20 mg/kg, po administered for 15 days and measured on day 2; type: functional; conditions: SNU-16, 48 h, time 2 day, read-out: TGI
Procedure, shortened: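 Female BALB/c nude mice, 5 weeks old (20–22 g), s.c. right-flank SNU-16 implants, randomized by body weight into groups (n = 5) once tumours reached 50–100 mm3. Dosing 20 mg/kg/day intragastric in 0.5% CMC-Na for 15 d; vehicle controls. Tumour width and length measured every 2 days; tumours harvested 4 h after last dose and lysates immunoblotted for pFGFR, FGFR2, pPLCγ, pErk.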

[6] = target: T1, Protein cereblon/Fibroblast growth factor receptor 2; assay: PROTAC activity at CRBN/FGFR2 in human KATO III stomach cancer cell line assessed as FGFR2 degradation measured for 6 hrs by immunoblot analysis; type: cell-based
Procedure, shortened: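 KATO III cells treated for 6 h at the stated concentrations, added from 10 mM DMSO stocks (final DMSO below 0.5%). Cells were washed with PBS and lysed in 2× loading buffer, then run on SDS-PAGE and blotted to PVDF. Anti-FGFR2 was applied overnight at 4 °C, with ECL detection. FGFR2 was expressed as FGFR2/β-actin, normalized to DMSO-treated cells, from three independent biological experiments.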
Target sequence in this assay (P21802 22-821 limits assumed): as the sequence (P21802 22-821 limits assumed) above
Target sequence in this assay (Q96SW2 whole entry partner): as the sequence (Q96SW2 whole entry partner) above

[7] = tested on: NCI-H1975; assay: Antiproliferative activity against human NCI-H1975 cells assessed as reduction in cell viability measured for 72 hrs by celltiter-glo reagent based assay; type: functional; conditions: NCI-H1975, 72 h; procedure, shortened: as §2
[8] = tested on: MV4-11; assay: Antiproliferative activity against human MV4-11 cells assessed as reduction in cell viability measured for 72 hrs by celltiter-glo reagent based assay; type: functional; conditions: MV4-11, 72 h; procedure, shortened: as §2
[9] = Antiproliferative activity against human HEK293T cells assessed as reduction in cell viability measured for 72 hrs by celltiter-glo reagent based assay; type: toxicity, HEK-293T; procedure, shortened: as §2
[10] = target: T1, Protein cereblon/Fibroblast growth factor receptor 2; assay: PROTAC activity at CRBN/FGFR2 in human KATO III stomach cancer cell line assessed as FGFR2 degradation by measuring FGFR2 expression level at 15 uM measured for 6 hrs by Western blotting analysis; type: cell-based
Target sequence in this assay (P21802 22-821 limits assumed): as the sequence (P21802 22-821 limits assumed) above
Target sequence in this assay (Q96SW2 whole entry partner): as the sequence (Q96SW2 whole entry partner) above

[11] = target: T1, Protein cereblon/Fibroblast growth factor receptor 2; assay: PROTAC activity at CRBN/FGFR2 in human KATO III stomach cancer cell line assessed as FGFR2 degradation by measuring FGFR2 expression level at 500 nM measured for 6 hrs by Western blotting analysis relative to control; type: cell-based; procedure, shortened: as §1
Target sequence in this assay (P21802 22-821 limits assumed): as the sequence (P21802 22-821 limits assumed) above
Target sequence in this assay (Q96SW2 whole entry partner): as the sequence (Q96SW2 whole entry partner) above

[12] = target: T1, Protein cereblon/Fibroblast growth factor receptor 2; assay: PROTAC activity at CRBN/FGFR2 in human KATO III stomach cancer cell line assessed as FGFR2 degradation by measuring FGFR2 expression level measured for 6 hrs by Western blotting analysis; type: cell-based; procedure, shortened: as §1
Target sequence in this assay (P21802 whole entry): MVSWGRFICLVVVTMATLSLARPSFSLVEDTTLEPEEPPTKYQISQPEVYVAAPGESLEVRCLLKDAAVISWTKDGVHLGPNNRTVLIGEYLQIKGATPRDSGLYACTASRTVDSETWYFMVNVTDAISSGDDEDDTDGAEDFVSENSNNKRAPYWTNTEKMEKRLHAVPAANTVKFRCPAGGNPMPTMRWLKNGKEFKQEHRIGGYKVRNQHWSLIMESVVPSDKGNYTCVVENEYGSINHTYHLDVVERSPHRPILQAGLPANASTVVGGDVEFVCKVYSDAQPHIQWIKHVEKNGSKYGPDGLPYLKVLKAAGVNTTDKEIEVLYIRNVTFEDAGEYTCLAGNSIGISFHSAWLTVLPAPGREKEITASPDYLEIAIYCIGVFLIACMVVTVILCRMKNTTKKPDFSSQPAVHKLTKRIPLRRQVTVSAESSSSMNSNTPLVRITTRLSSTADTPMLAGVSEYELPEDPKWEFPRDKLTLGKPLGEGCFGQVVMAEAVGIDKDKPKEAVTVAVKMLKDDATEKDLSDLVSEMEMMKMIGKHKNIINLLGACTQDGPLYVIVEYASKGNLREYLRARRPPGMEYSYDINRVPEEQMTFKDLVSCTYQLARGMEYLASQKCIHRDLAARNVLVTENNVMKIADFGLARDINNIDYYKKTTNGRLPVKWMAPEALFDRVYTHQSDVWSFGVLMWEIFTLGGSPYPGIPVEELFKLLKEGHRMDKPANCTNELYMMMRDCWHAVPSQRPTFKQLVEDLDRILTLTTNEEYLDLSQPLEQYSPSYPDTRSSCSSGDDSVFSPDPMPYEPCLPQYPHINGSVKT
Target sequence in this assay (Q96SW2 whole entry): as the sequence (Q96SW2 whole entry partner) above

[13] = Oral bioavailability in mouse at 10 mg/kg; type: ADME, organism-based; conditions: in vivo

For `COc1cc(OC)c(Cl)c(NC(=O)N(C)c2cc(Nc3ccc(N4CCN(CC(=O)NCCNc5cccc6c5C(=O)N(C5CCC(=O)NC5=O)C6=O)CC4)cc3)ncn2)c1Cl` (centres undefined), the Activity [1] was “inactive”.

Work on `CCN1CCN(c2ccc(Nc3cc(N(C)C(=O)Nc4c(Cl)c(OC)cc(OC)c4Cl)ncn3)cc2)CC1` [INFIGRATINIB] yielded an IC50 [2] of 60.3 nM, an IC50 [3] of 95.4 nM and an IC50 [4] of 65.9 nM. The inhibition in vivo at 20 mg/kg [5] was 53.7%.

For `COc1cc(OC)c(Cl)c(NC(=O)N(C)c2cc(Nc3ccc(N4CCN(C(=O)C5CCN(c6ccc7c(c6)C(=O)N(C6CCC(=O)N(C)C6=O)C7=O)CC5)CC4)cc3)ncn2)c1Cl` (centres undefined), the Activity [6] was “inactive”, the IC50 [2] was 497 nM and the IC50 [3] was 108 nM. For the same compound, the IC50 [4] was 99.5 nM, the IC50 [7] was over 10000 nM and the IC50 [8] was over 10000 nM. It also gave an IC50 at 72 h [9] of over 10000 nM.

In the case of `COc1cc(OC)c(Cl)c(NC(=O)N(C)c2cc(Nc3ccc(N4CCN(C(=O)CCCCCCCCCCCNc5cccc6c5C(=O)N(C5CCC(=O)NC5=O)C6=O)CC4)cc3)ncn2)c1Cl` (centres undefined), the Activity [1] is reported as “inactive”.

With `COc1cc(OC)c(Cl)c(NC(=O)N(C)c2cc(Nc3ccc(N4CCN(CC(=O)NCCOCCOCCNC(=O)C5CCN(c6ccc7c(c6)C(=O)N(C6CCC(=O)NC6=O)C7=O)CC5)CC4)cc3)ncn2)c1Cl` (centres undefined) the Activity [10] was “inactive”.

For `COc1cc(OC)c(Cl)c(NC(=O)N(C)c2cc(Nc3ccc(N4CCN(CC(=O)NCCCCCNc5cccc6c5C(=O)N(C5CCC(=O)NC5=O)C6=O)CC4)cc3)ncn2)c1Cl` (centres undefined), the Activity [11] was 66%, the Activity ([11]; DEGRADER) was 20% and the DC50 [12] was 41.5 nM.

For `COc1cc(OC)c(Cl)c(NC(=O)N(C)c2cc(Nc3ccc(N4CCN(C(=O)CCCCCCCNc5cccc6c5C(=O)N(C5CCC(=O)NC5=O)C6=O)CC4)cc3)ncn2)c1Cl` (centres undefined), the Activity ([11]; DEGRADER) was 40%.

In the case of `COc1cc(OC)c(Cl)c(NC(=O)N(C)c2cc(Nc3ccc(N4CCN(CC(=O)N[C@H](C(=O)N5C[C@H](O)C[C@H]5C(=O)N[C@@H](C)c5ccc(-c6scnc6C)cc5)C(C)(C)C)CC4)cc3)ncn2)c1Cl`, the bioavailability [13] is reported as 0.2%.

Reference: ChEMBL document CHEMBL5338796, “Discovery of a Selective and Orally Bioavailable FGFR2 Degrader for Treating Gastric Cancer” (J Med Chem, 2023)
